Source: ChEMBL document CHEMBL4350958, “Rational Design of Short Peptide Variants by Using Kunitzin-RE, an Amphibian-Derived Bioactivity Peptide, for Acquired Potent Broad-Spectrum Antimicrobial and Improved Therapeutic Potential of Commensalism Coinfection of Pathogens” (J Med Chem, 2019)
In brackets after ≈: the same amount, converted by molar mass. Activity calls are given as the source filed them. The calls are words filed in the database; no cut-off is given here.

Key:
Staphylococcus aureus [1] = assay: Antibacterial activity against Staphylococcus aureus ATCC 25923 measured after 24 hrs; type: functional; conditions: ATCC 25923, 24 h
Procedure, shortened: (§1)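 Broth microdilution modified from NCCLS. Mid-log bacteria at (0.5–1) × 10^5 CFU mL−1 in MHB, mixed with peptides serially diluted in 0.2% BSA. Incubated 24 h at 37 °C, read at A492. MIC taken as lowest concentration giving 95% growth inhibition. At least three independent experiments, each with three technical replicates.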

Staphylococcus aureus [2] = assay: Antibacterial activity against Staphylococcus aureus ATCC 29213 measured after 18 to 24 hrs in presence of ZnCl2; type: functional
Procedure, shortened: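 MIC broth microdilution (MHB, 0.2% BSA peptide diluent, A492, 95% inhibition) run in the presence of physiological salts at final concentrations of 6 μM NH4Cl or 8 μM ZnCl2. Three independent assays, each with three technical replicates.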

Escherichia coli = assay: Antibacterial activity against Escherichia coli ATCC 25922 measured after 18 to 24 hrs in presence of NH4Cl; type: functional
Staphylococcus aureus [3] = assay: Antibacterial activity against Staphylococcus aureus ATCC 29213 measured after 24 hrs; type: functional; conditions: ATCC 29213, 24 h; procedure, shortened: as §1
Candida albicans [4] = assay: Antifungal activity against Candida albicans cgmcc2.2086 measured after 48 hrs in presence of ZnCl by broth microdilution method; type: functional; conditions: cgmcc2.2086, 48 h
Candida tropicalis [5] = assay: Antifungal activity against Candida tropicalis cgmcc2.1975 measured after 48 hrs by broth microdilution method; type: functional; conditions: cgmcc2.1975, 48 h
Procedure, shortened: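 Modified CLSI M27-A2 microdilution. Yeast colonies were diluted in MOPS-buffered RPMI 1640 to a final (0.5–1) × 10^3 CFU mL−1 and mixed with an equal volume of peptide serially diluted in 0.2% BSA. After 48 h at 28 °C, MIC was read at A492 as the lowest concentration inhibiting 95% of growth. At least three independent experiments, each with three technical replicates.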

[6] = Bactericidal activity against Salmonella pullorum ATCC 7913 incubated for 24 hrs followed by replating on agar plate and measured after overnight incubation; type: functional, Salmonella enterica subsp. enterica serovar Pullorum; conditions: Salmonella enterica, ATCC 7913, 24 h; read-out: MBC>99.9
Procedure, shortened: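 Mid-log bacteria diluted in MHB to (0.5–1) × 10^5 CFU/mL and mixed 1:1 with peptide serially diluted in 0.2% BSA. After 24 h at 37 °C, 50 μL of each mixture was plated on agar and incubated overnight. MBC taken as the lowest concentration killing >99.9% of cells. At least three independent experiments, each with three technical replicates.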

Candida tropicalis [7] = assay: Fungicidal activity against Candida tropicalis cgmcc2.1975 incubated for 48 hrs followed by replating on YM agar plate and measured after 48 hrs; type: functional
Procedure, shortened: (§2)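 Yeast diluted in MOPS-buffered RPMI 1640 to (0.5–1) × 10^3 CFU/mL (CLSI M27-A2, modified) and mixed 1:1 with peptide serially diluted in 0.2% BSA. After 48 h at 28 °C, 50 μL per well was plated on YM agar and incubated 48 h at 28 °C. MFC taken as the lowest concentration killing ≥99.9% of cells. Three or more independent experiments, triplicate wells.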

Candida parapsilosis = assay: Fungicidal activity against Candida parapsilosis cgmcc2.3989 incubated for 48 hrs followed by replating on YM agar plate and measured after 48 hrs; type: functional; procedure, shortened: as §2
Candida albicans [8] = assay: Fungicidal activity against Candida albicans cgmcc2.2086 incubated for 48 hrs followed by replating on YM agar plate and measured after 48 hrs; type: functional; procedure, shortened: as §2
[9] = Conformational stability in sodium dodecyl sulfate assessed as beta-sheet conformation by measuring absorption spectra at maximum dichroic band at 35 uM by CD spectra analysis; type: physicochemical
Procedure, shortened: (§3)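 CD spectra from 190 to 250 nm of peptide at 35 μM in 10 mM PBS, 30 mM SDS micelles or 50% TFE, recorded in a 1.0-mm quartz cell. Ellipticity was converted to mean residue ellipticity. Three independent scans, each averaged over more than 3 runs.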

[10] = Conformational stability in sodium dodecyl sulfate assessed as beta-sheet conformation by measuring absorption spectra at minimum dichroic band at 35 uM by CD spectra analysis; type: physicochemical; procedure, shortened: as §3
[11] = Conformational stability in sodium dodecyl sulfate at 35 uM by CD spectra analysis; type: physicochemical; procedure, shortened: as §3
Pseudomonas aeruginosa [12] = assay: Antibacterial activity against Pseudomonas aeruginosa ATCC 27853 assessed as ratio of MBC after and before 30 serial passages at sub-MBC; type: functional
Procedure, shortened: (§4)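 P. aeruginosa ATCC 27853 passaged every 24 h by 100-fold dilution in MHB containing sub-MBC drug, for 30 passages. MBC was tested on the cells from each passage. Control cells were passaged in drug-free MHB. Run independently in triplicate with three biological replicates.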

Lipopolysaccharide (LPS) = assay: Displacement of BODIPY-TR-cadaverine from Escherichia coli O111:B4 LPS after 1 hr by spectrofluorophotometric method
Procedure, shortened: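 LPS from E. coli O111:B4 (50 μg/mL) preincubated 4 h with BODIPY-TR-cadaverine (5 μg/mL) in 50 mM Tris, pH 7.4. Mixed with equal volume of peptide (1-64 µM) and incubated 1 h at 37 °C, then fluorescence read. %ΔF = (Fobs−F0)/(F100−F0)×100, with 10 μg mL-1 polymyxin B defining F100. Three technical replicates per experiment.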

Pseudomonas aeruginosa [13] = assay: Antibacterial activity against Pseudomonas aeruginosa ATCC 27853 at sub-MBC measured after 17 serial passages; type: functional, organism-based; procedure, shortened: as §4

Compound | MIC95 (Staphylococcus aureus [1]) [µM] | MIC95 (Staphylococcus aureus [2]) [µM] | MIC95 (Escherichia coli) [µM] | MIC95 (Staphylococcus aureus [3]) [µM] | MIC95 (Candida albicans [4]) [µM] | MIC95 (Candida tropicalis [5]) [µM] | MBC [6] [µM] | MFC<=99.9 (Candida tropicalis [7]) [µM] | MFC<=99.9 (Candida parapsilosis) [µM] | MFC<=99.9 (Candida albicans [8]) [µM] | Wavelength of maximum dichroic band [9] [nm] | Activity [10] [nm] | Stability [11] | Ratio (Pseudomonas aeruginosa [12]) | Activity (Lipopolysaccharide (LPS)) | Activity (Pseudomonas aeruginosa [13])
CC(C)(O/N=C(\C(=O)N[C@@H]1C(=O)N2C(C(=O)[O-])=C(C[n+]3ccccc3)CS[C@H]12)c1csc(N)n1)C(=O)O [CEFTAZIDIME] | 16 (≈ 8.75 µg/mL) | 16 | 2 | 16 (≈ 8.75 µg/mL) | > 128 | > 128 | 2 (≈ 1.09 µg/mL) | – | – | – | – | – | – | – | – | –
H-AARIILRWFRR-NH2 | 8 | 2 | 2 | 4 | 8 | 4 | 8 | 4 | 8 | 8 | 200 | 216 to 220 | – | – | – | –
H-AARIILRARFR-NH2 | 4 | 4 | 2 | 4 | 16 | 4 | 8 | 4 | 16 | 32 | 200 | 216 to 220 | – | – | – | –
H-AARIILRDRFR-NH2 | > 128 | > 128 | > 128 | > 128 | > 128 | > 128 | – | – | – | – | – | – | Unstable | – | – | –
H-AAKIILNPKFR-NH2 | > 128 | > 128 | > 128 | > 128 | > 128 | > 128 | – | – | – | – | – | – | Unstable | – | – | –
H-AARIILRFRFR-NH2 | 2 | 2 | 4 | 2 | 8 | 4 | 8 | 4 | 8 | 16 | 200 | 216 to 220 | – | – | – | –
CC[C@H](C)[C@H](NC(=O)CN)C(=O)NCC(=O)N[C@@H](C)C(=O)N[C@H](C(=O)N[C@@H](CC(C)C)C(=O)N[C@@H](CCCCN)C(=O)N[C@H](C(=O)N[C@@H](CC(C)C)C(=O)N[C@H](C(=O)N[C@H](C(=O)NCC(=O)N[C@@H](CC(C)C)C(=O)N1CCC[C@H]1C(=O)N[C@@H](C)C(=O)N[C@@H](CC(C)C)C(=O)N[C@H](C(=O)N[C@@H](CO)C(=O)N[C@@H](Cc1c[nH]c2ccccc12)C(=O)N[C@H](C(=O)N[C@@H](CCCCN)C(=O)N[C@@H](CCCNC(=N)N)C(=O)N[C@@H](CCCCN)C(=O)N[C@@H](CCCNC(=N)N)C(=O)N[C@@H](CCC(N)=O)C(=O)N[C@@H](CCC(N)=O)C(N)=O)[C@@H](C)CC)[C@@H](C)CC)[C@@H](C)O)[C@@H](C)O)C(C)C)C(C)C [MELITTIN] | 8 (≈ 22.8 µg/mL) | 4 | 2 | 4 (≈ 11.4 µg/mL) | 4 | 4 (≈ 11.4 µg/mL) | 2 (≈ 5.69 µg/mL) | 4 (≈ 11.4 µg/mL) | 4 (≈ 11.4 µg/mL) | 8 (≈ 22.8 µg/mL) | – | – | – | 128 | Dose-dependent effect | inactive
H-AARIILRTRFR-NH2 | 16 | 16 | 8 | 16 | > 128 | 32 | 16 | 64 | – | – | 200 | 216 to 220 | – | – | – | –
